Assay results as given in ChEMBL document CHEMBL2331355, “Synthesis, structure activity relationship and mode of action of 3-substitutedphenyl-1-(2,2,8,8-tetramethyl-3,4,9,10-tetrahydro-2H,8H-pyrano[2,3-f]chromen-6-yl)-propenones as novel anticancer agents in human leukaemia HL-60 cells” (Eur J Med Chem, 2013).
pIC50: −log10 of the molar value. The source made the active and inactive calls. The calls are words filed in the database; no cut-off is given here.

What was measured:
HL-60 [1] = assay: Induction of apoptosis in human HL60 cells assessed as nuclear condensation after 24 hrs by Hoechst 33258 staining; assay type: functional, cell-based
Method in brief: (§1)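 HL-60 cells (1 × 10⁶/2 ml) treated 24 h at 15 and 20 µM, pelleted at 300 g and washed. Stained with Hoechst 33258, then examined under an inverted fluorescence microscope (10×, UV excitation) for nuclear condensation, blebbing and apoptotic bodies.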

Caco-2 [2] = assay: Cytotoxicity against human Caco2 cells after 48 hrs by MTT assay; assay type: functional, cell-based; conditions: Caco-2, 48 h
Method in brief: (§2)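 MTT assay in 96-well plates, 48 h exposure across 1–100 µM. OD read at 570 nm against a 620 nm reference. Untreated control OD taken as 100% viability. IC50 derived from the concentration–response curves. Mean ± SD, n = 8 wells, from three independent experiments.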

HL-60 [3] = assay: Cell cycle arrest in human HL60 cells assessed as accumulation of G0/G1 phase cells at 20 uM after 24 hrs by PI staining-based flow cytometric analysis (reference value: 48%); assay type: functional
HL-60 [4] = assay: Cell cycle arrest in human HL60 cells assessed as decrease in S phase cells after 24 hrs by PI staining-based flow cytometric analysis; assay type: functional
HL-60 [5] = assay: Growth inhibition of human HL60 cells at 50 uM after 48 hrs by MTT assay; assay type: functional; conditions: HL-60, 48 h, read-out: GI
Method in brief: (§3)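 Single-concentration MTT screen at 50 µM over 48 h in 96-well plates. Compounds giving >50% inhibition were rescreened at 30 µM. OD read at 570 nm, reference 620 nm. Result expressed as % growth inhibition versus untreated control. Mitomycin C, adriamycin or 5-fluorouracil used as positive controls. Mean ± SD of three independent experiments.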

HL-60 [6] = assay: Induction of apoptosis in human HL60 cells assessed as DNA fragmentation at 20 uM after 24 hrs by SDS-PAGE analysis; assay type: functional, cell-based; conditions: in the assay text read “agarose gel electrophoresis” for “SDS-PAGE analysis”
Method in brief: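 HL-60 cells (2 × 10⁶/3 ml/well) treated at 20 µM for 24 h. Lysed, then digested with RNase (400 µg/ml, 37 °C, 90 min) and proteinase K (200 µg/ml, 50 °C, 1 h). DNA extracted with phenol/chloroform/isoamyl alcohol and alcohol-precipitated. Run on 1.8% agarose gel at 70 V for 1 h, stained with ethidium bromide, and scored for laddering.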

HL-60 [7] = assay: Cell cycle arrest in human HL60 cells assessed as S phase cells at 10 uM after 24 hrs by PI staining-based flow cytometric analysis (reference value: 49%); assay type: functional
HL-60 [8] = assay: Cell cycle arrest in human HL60 cells assessed as G2/M phase cells at 15 uM after 24 hrs by PI staining-based flow cytometric analysis (reference value: 3%); assay type: functional
ASPC1 [9] = assay: Growth inhibition of human AsPC1 cells at 30 uM after 48 hrs by MTT assay; assay type: functional, cell-based; method in brief: as §3
PC-3 [10] = assay: Cytotoxicity against human PC3 cells after 48 hrs by MTT assay; assay type: functional, cell-based; conditions: PC-3, 48 h; method in brief: as §2
HL-60 [11] = assay: Induction of apoptosis in human HL60 cells at 5 uM after 24 hrs by PI-staining based flow cytometric analysis (reference value: 0.7 %); assay type: functional
MCF7 [12] = assay: Growth inhibition of human MCF7 cells at 30 uM after 48 hrs by MTT assay; assay type: functional, cell-based; method in brief: as §3
Caco-2 [13] = assay: Growth inhibition of human Caco2 cells at 30 uM after 48 hrs by MTT assay; assay type: functional, cell-based; method in brief: as §3
HL-60 [14] = assay: Cell cycle arrest in human HL60 cells assessed as G2/M phase cells at 10 uM after 24 hrs by PI staining-based flow cytometric analysis (reference value: 3%); assay type: functional
HL-60 [15] = assay: Cell cycle arrest in human HL60 cells assessed as G2/M phase cells at 20 uM after 24 hrs by PI staining-based flow cytometric analysis (reference value: 3%); assay type: functional
HL-60 [16] = assay: Induction of mitochondrial membrane potential loss in human HL60 cells at 15 uM after 24 hrs by rhodamine-123 staining method (reference value: 7%); assay type: functional
Method in brief: (§4)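 HL-60 cells (1 × 10⁶/2 ml/well) treated 24 h at 15 or 20 µM, then incubated with rhodamine-123 (200 nM) for 40 min. Loss of dye uptake measured by flow cytometry. Camptothecin (4 µM, 6 h) as positive control. Representative of three experiments.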

MIA PaCa-2 [17] = assay: Growth inhibition of human MIAPaCa2 cells at 30 uM after 48 hrs by MTT assay; assay type: functional, cell-based; method in brief: as §3
MCF7 [18] = assay: Growth inhibition of human MCF7 cells at 50 uM after 48 hrs by MTT assay; assay type: functional; conditions: MCF7, 48 h, read-out: GI; method in brief: as §3
HL-60 [19] = assay: Cell cycle arrest in human HL60 cells assessed as S phase cells at 20 uM after 24 hrs by PI staining-based flow cytometric analysis (reference value: 49%); assay type: functional
HL-60 [20] = assay: Induction of apoptosis in human HL60 cells assessed as accumulation of sub-G0/G1 phase cells after 24 hrs by PI-staining based flow cytometric analysis; assay type: functional, cell-based
HL-60 [21] = assay: Cytotoxicity against human HL60 cells after 24 hrs by MTT assay; assay type: functional, cell-based; conditions: HL-60, 24 h
Method in brief: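 HL-60 cells exposed 24 h to a range of concentrations, then MTT reduction measured. Untreated control OD taken as 100% viability; IC50 derived from the curve. Mean ± SD, n = 8 wells, three independent experiments.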

HL-60 [22] = assay: Cell cycle arrest in human HL60 cells assessed as G2/M phase cells at 5 uM after 24 hrs by PI staining-based flow cytometric analysis (reference value: 3%); assay type: functional
Caco-2 [23] = assay: Growth inhibition of human Caco2 cells at 50 uM after 48 hrs by MTT assay; assay type: functional; conditions: Caco-2, 48 h, read-out: GI; method in brief: as §3
HL-60 [24] = assay: Growth inhibition of human HL60 cells at 30 uM after 48 hrs by MTT assay; assay type: functional, cell-based; method in brief: as §3
HL-60 [25] = assay: Cell cycle arrest in human HL60 cells assessed as accumulation of G0/G1 phase cells after 24 hrs by PI staining-based flow cytometric analysis; assay type: functional
HL-60 [26] = assay: Cell cycle arrest in human HL60 cells assessed as S phase cells at 15 uM after 24 hrs by PI staining-based flow cytometric analysis (reference value: 49%); assay type: functional
MDA-MB-435 = assay: Growth inhibition of human MDA-MB-435 cells at 30 uM after 48 hrs by MTT assay; assay type: functional, cell-based; method in brief: as §3
HL-60 [27] = assay: Induction of apoptosis in human HL60 cells at 15 uM after 24 hrs by PI-staining based flow cytometric analysis (reference value: 0.7 %); assay type: functional
PC-3 [28] = assay: Growth inhibition of human PC3 cells at 50 uM after 48 hrs by MTT assay; assay type: functional; conditions: PC-3, 48 h, read-out: GI; method in brief: as §3
HL-60 [29] = assay: Induction of mitochondrial membrane potential loss in human HL60 cells at 20 uM after 24 hrs by rhodamine-123 staining method (reference value: 7%); assay type: functional; method in brief: as §4
ASPC1 [30] = assay: Growth inhibition of human AsPC1 cells at 50 uM after 48 hrs by MTT assay; assay type: functional; conditions: ASPC1, 48 h, read-out: GI; method in brief: as §3
MIA PaCa-2 [31] = assay: Cytotoxicity against human MIAPaCa2 cells after 48 hrs by MTT assay; assay type: functional, cell-based; conditions: MIA PaCa-2, 48 h; method in brief: as §2
HL-60 [32] = assay: Induction of apoptosis in human HL60 cells assessed as nuclear blebbing after 24 hrs by Hoechst 33258 staining; assay type: functional, cell-based; method in brief: as §1
MIA PaCa-2 [33] = assay: Growth inhibition of human MIAPaCa2 cells at 50 uM after 48 hrs by MTT assay; assay type: functional; conditions: MIA PaCa-2, 48 h, read-out: GI; method in brief: as §3

`CC1(C)CCc2cc(C(=O)/C=C/c3ccc([N+](=O)[O-])cc3)c3c(c2O1)CCC(C)(C)O3` was tested, and the Activity (HL-60 [1]) was “Dose-dependent effect”, the pIC50 (Caco-2 [2]) was 4.55 and the Activity (HL-60 [3]) was 59%. For the same compound, the Activity (HL-60 [4]) was “Dose-dependent effect”, the inhibition of growth at 50 µM (HL-60 [5]) was 91% and the Activity (HL-60 [6]) was “Active”. For the same compound, the Activity (HL-60 [7]) was 44%, the Activity (HL-60 [8]) was 4% and the “growth inhibition (GI)” value (ASPC1 [9]) was “Active”. The pIC50 (PC-3 [10]) was 4.59, the Activity (HL-60 [11]) was 3% and the “growth inhibition (GI)” value (MCF7 [12]) was “Active”. The “growth inhibition (GI)” value (Caco-2 [13]) was “Active”, the Activity (HL-60 [14]) was 4% and the Activity (HL-60 [15]) was 4%. For the same compound, the Activity (HL-60 [16]) was 52%, the “growth inhibition (GI)” value (MIA PaCa-2 [17]) was “Active” and the inhibition of growth at 50 µM (MCF7 [18]) was 52%. For the same compound, the Activity (HL-60 [19]) was 37%, the Activity (HL-60 [20]) was “Dose-dependent effect” and the pIC50 (HL-60 [21]) was 4.64. For the same compound, the Activity (HL-60 [22]) was 9%, the inhibition of growth at 50 µM (Caco-2 [23]) was 73% and the “growth inhibition (GI)” value (HL-60 [24]) was “Active”. For the same compound, the Activity (HL-60 [25]) was “Dose-dependent effect”, the Activity (HL-60 [26]) was 43% and the “growth inhibition (GI)” value (MDA-MB-435) was “Active”. It also gave an Activity (HL-60 [27]) of 14%, an inhibition of growth at 50 µM (PC-3 [28]) of 61% and an Activity (HL-60 [29]) of 56%. For the same compound, the inhibition of growth at 50 µM (ASPC1 [30]) was 27%, the pIC50 (MIA PaCa-2 [31]) was 4.35 and the Activity (HL-60 [32]) was “Dose-dependent effect”. It also gave an inhibition of growth at 50 µM (MIA PaCa-2 [33]) of 74%.

`CC1(C)CCc2cc(C(=O)/C=C/c3cccc([N+](=O)[O-])c3)c3c(c2O1)CCC(C)(C)O3` was tested, and the Activity (HL-60 [1]) was “Dose-dependent effect”, the pIC50 (Caco-2 [2]) was 4.80 and the Activity (HL-60 [3]) was 86%. For the same compound, the Activity (HL-60 [4]) was “Dose-dependent effect”, the inhibition of growth at 50 µM (HL-60 [5]) was 92% and the Activity (HL-60 [6]) was “Active”. The Activity (HL-60 [7]) was 42%, the Activity (HL-60 [8]) was 4% and the “growth inhibition (GI)” value (ASPC1 [9]) was “Active”. For the same compound, the pIC50 (PC-3 [10]) was 5.10, the Activity (HL-60 [11]) was 3% and the “growth inhibition (GI)” value (MCF7 [12]) was “Active”. For the same compound, the “growth inhibition (GI)” value (Caco-2 [13]) was “Active”, the Activity (HL-60 [14]) was 4% and the Activity (HL-60 [15]) was 3%. For the same compound, the Activity (HL-60 [16]) was 44%, the “growth inhibition (GI)” value (MIA PaCa-2 [17]) was “Active” and the inhibition of growth at 50 µM (MCF7 [18]) was 89%. The Activity (HL-60 [19]) was 11%, the Activity (HL-60 [20]) was “Dose-dependent effect” and the pIC50 (HL-60 [21]) was 4.60. For the same compound, the Activity (HL-60 [22]) was 6%, the inhibition of growth at 50 µM (Caco-2 [23]) was 93% and the “growth inhibition (GI)” value (HL-60 [24]) was “Active”. For the same compound, the Activity (HL-60 [25]) was “Dose-dependent effect”, the Activity (HL-60 [26]) was 25% and the “growth inhibition (GI)” value (MDA-MB-435) was “Active”. It also gave an Activity (HL-60 [27]) of 30%, an inhibition of growth at 50 µM (PC-3 [28]) of 72% and an Activity (HL-60 [29]) of 48%. The inhibition of growth at 50 µM (ASPC1 [30]) was 48%, the pIC50 (MIA PaCa-2 [31]) was 4.74 and the Activity (HL-60 [32]) was “Dose-dependent effect”. It also gave an inhibition of growth at 50 µM (MIA PaCa-2 [33]) of 80%.
